Results collected from several papers.
ABL1 F317L phosphorylated: Tyrosine-protein kinase ABL1, phosphorylated (ABL1, Homo sapiens, UniProt P00519, F317L)
ABL1 T315I non-phosphorylated: Tyrosine-protein kinase ABL1, non-phosphorylated (ABL1, Homo sapiens, UniProt P00519, T315I)
ABL1 M351T phosphorylated: Tyrosine-protein kinase ABL1, phosphorylated (ABL1, Homo sapiens, UniProt P00519, M351T)
ABL1 non-phosphorylated: Tyrosine-protein kinase ABL1, non-phosphorylated (ABL1, Homo sapiens, UniProt P00519)
ABL1 H396P non-phosphorylated: Tyrosine-protein kinase ABL1, non-phosphorylated (ABL1, Homo sapiens, UniProt P00519, H396P)
ABL1 E255K phosphorylated: Tyrosine-protein kinase ABL1, phosphorylated (ABL1, Homo sapiens, UniProt P00519, E255K)
ABL1 Y253F phosphorylated: Tyrosine-protein kinase ABL1, phosphorylated (ABL1, Homo sapiens, UniProt P00519, Y253F)
ABL1 phosphorylated: Tyrosine-protein kinase ABL1, phosphorylated (ABL1, Homo sapiens, UniProt P00519)

Nc1ncc2c(n1)-c1c([nH]c3ccc(C#CC4CC4)cc13)CCCC2
remaining binding (ABL1 F317L phosphorylated; binding; competition with immobilised ligand; 1 µM): 88%

C[C@H](c1ccc(F)cc1)N(Cc1cccc(C(=O)O)c1)C(=O)c1cnc2ccccc2c1
remaining binding (ABL1 T315I non-phosphorylated; cell-free assay; competition with immobilised ligand; 1 µM): 85%

COc1cnc(Nc2cccc(S(N)(=O)=O)c2)nc1N1CCN(c2ccccc2)C(=O)C1
remaining binding (ABL1 M351T phosphorylated; binding; competition with immobilised ligand; 1 µM): 84%

COc1ncc2cc3ccccc3nc2c1C#N
remaining binding (Tyrosine-protein kinase ABL1, non-phosphorylated (ABL1, Homo sapiens, UniProt P00519, F317L); cell-free assay; competition with immobilised ligand; 5 µM): 100%

O=C(Nc1c[nH]nc1C(=O)NC1CCNCC1)c1cc(F)cc(F)c1
remaining binding (ABL1 non-phosphorylated; binding; competition with immobilised ligand; 1 µM): 98%

CC1=C(C#N)C(c2ccc3c(c2)c(NC(=O)c2ccccc2C)nn3C)C(C#N)=C(C)N1
remaining binding (ABL1 H396P non-phosphorylated; cell-free assay; competition with immobilised ligand; 1 µM): 100%

O=C(NCC1CCOCC1)c1n[nH]cc1NC(=O)c1c(F)cccc1F
remaining binding (Tyrosine-protein kinase ABL1, phosphorylated (ABL1, Homo sapiens, UniProt P00519, Q252H); binding; competition with immobilised ligand; 1 µM): 83%

O=C(c1ccc(Nc2ncc(Cl)c(-c3cc4ccccc4s3)n2)cc1)N1CCC(N2CCCC2)CC1
remaining binding (Tyrosine-protein kinase ABL1, non-phosphorylated (ABL1, Homo sapiens, UniProt P00519, Q252H); binding; competition with immobilised ligand; 1 µM): 7.5%

C[C@@H](c1ccc(-n2cnc3c(N)ncnc32)cc1)N1CCc2nn(C)c(Cc3ccccc3)c2C1=O
remaining binding (ABL1 M351T phosphorylated; binding; competition with immobilised ligand; 0.1 µM): 49%

CC1CCCN1c1nccc(-c2cnn3ncccc23)n1 (stereo not shown)
remaining binding (Tyrosine-protein kinase ABL1 (ABL1, Homo sapiens, UniProt P00519, Y253F); binding; 1 µM): 96%

CS(=O)(=O)NCC[C@H](NC(=O)c1cncc2c1cnn2-c1ccc(F)cc1)c1ccnc(S(C)(=O)=O)c1
remaining binding (ABL1 E255K phosphorylated; binding; competition with immobilised ligand; 1 µM): 93%

c1cncc(-c2cccc(Nc3nccc(NC4CCCCC4)n3)c2)c1
remaining binding (ABL1 T315I non-phosphorylated; binding; competition with immobilised ligand; 10 µM): 79%

CNC(=O)[C@@H]1CC[C@@H](n2c(-c3ccc4cnccc4c3)nc3ccc(C(=O)NCc4cccc(C(N)=O)c4)cc32)C1
remaining binding (ABL1 F317L phosphorylated; binding; competition with immobilised ligand; 1 µM): 95%

CN(c1nccc(-c2cnn3ncccc23)n1)C1CC1
remaining binding (Tyrosine-protein kinase ABL1 (ABL1, Homo sapiens, UniProt P00519, M351T); binding; 1 µM): 100%

CN(C)C(=O)Cn1cc(-c2nc(C3(c4ccc(-c5cnc(N)nc5)cc4)CC3)no2)cn1
remaining binding (ABL1 E255K phosphorylated; binding; competition with immobilised ligand; 1 µM): 100%

O=C(c1ccc(Nc2nccc(-c3cc4ccccc4s3)n2)cc1)N1CCC(N2CCCC2)CC1
remaining binding (ABL1 T315I non-phosphorylated; binding; competition with immobilised ligand; 1 µM): 2%

C=CC(=O)N1CCC(C(=O)NCC(=O)N2CCN(c3nc(-c4cnc(N)nc4C(F)F)nc(N4CCOCC4)n3)CC2)CC1
remaining binding (ABL1 T315I non-phosphorylated; binding; competition with immobilised ligand; 1 µM): 71%

O=C(Nc1cnc(Oc2ccc(F)cc2)nc1)N1CCc2ncccc2[C@@H]1c1ccc(F)cc1
remaining binding (ABL1 T315I non-phosphorylated; cell-free assay; competition with immobilised ligand; 1 µM): 100%

CN(CCCC(F)(F)F)c1nccc(-c2cnn3ncccc23)n1
remaining binding (Tyrosine-protein kinase ABL1 (ABL1, Homo sapiens, UniProt P00519, F317L); binding; 1 µM): 100%

O=C(NS(=O)(=O)c1ccc(NCC2CCOCC2)c([N+](=O)[O-])c1)c1ccc(N2CCN(Cc3ccc(C(F)(F)F)cc3-c3ccc(Cl)cc3)CC2)cc1Oc1cnc2[nH]ccc2c1
remaining binding (Tyrosine-protein kinase ABL1, phosphorylated (ABL1, Homo sapiens, UniProt P00519, F317I); binding; 1 µM): 100%

N[C@H]1CCN(c2nccc(-c3cnn4ncccc34)n2)C1
remaining binding (Tyrosine-protein kinase ABL1 (ABL1, Homo sapiens, UniProt P00519, Q252H); binding; 1 µM): 59%

O=C(NC[C@@H]1[C@H]2CN(C(=O)OCc3cc(C(F)(F)F)cc(C(F)(F)F)c3)C[C@@H]12)c1ccc2[nH]nnc2c1
remaining binding (ABL1 E255K phosphorylated; binding; competition with immobilised ligand; 1 µM): 92%

O=C(NCCCN1CCOCC1)c1ccc(Nc2nccc(-c3cc4ccccc4s3)n2)cc1
remaining binding (ABL1 F317L phosphorylated; binding; competition with immobilised ligand; 1 µM): 75%

COc1cnc(Nc2cccc(S(N)(=O)=O)c2)nc1N1CCN(c2ccccc2)CC1
remaining binding (ABL1 Y253F phosphorylated; binding; competition with immobilised ligand; 1 µM): 73%

Cc1cnc(Nc2ccc(C(=O)N3CCC(N4CCCC4)CC3)cc2)nc1-c1cc2ccccc2s1
remaining binding (ABL1 phosphorylated; binding; competition with immobilised ligand; 1 µM): 1.6%

CCN1CCN(Cc2ccc(C(=O)Nc3ccc(C)c(Oc4ccc5c(c4)CC(=O)N5)c3)cc2C(F)(F)F)CC1
remaining binding (ABL1 H396P non-phosphorylated; binding; competition with immobilised ligand; 1 µM): 0.35%

CN([C@@H]1CCc2c(CC(=O)O)c3cc(S(C)(=O)=O)ccc3n2C1)S(=O)(=O)c1ccc(F)cc1
remaining binding (ABL1 H396P non-phosphorylated; cell-free assay; competition with immobilised ligand; 1 µM): 55%

O=C(NCCCN1CCOCC1)c1ccc(Nc2ncc(Cl)c(-c3ccc(Cl)s3)n2)cc1
remaining binding (Tyrosine-protein kinase ABL1, phosphorylated (ABL1, Homo sapiens, UniProt P00519, T315I); binding; competition with immobilised ligand; 1 µM): 2.5%

CN(C)c1nccc(-c2cnn3ncccc23)n1
remaining binding (ABL1 phosphorylated; binding; 1 µM): 96%

O=C(c1ccc(Nc2ncc(Cl)c(-c3ccc(Cl)s3)n2)cc1)N1CCC(N2CCCC2)CC1
remaining binding (ABL1 Y253F phosphorylated; binding; competition with immobilised ligand; 1 µM): 5%

C[C@H]1CCN(c2nccc(-c3cnn4ncccc34)n2)C1
remaining binding (ABL1 non-phosphorylated; binding; 1 µM): 86%
